The values below come from ChEMBL document CHEMBL1131326, “Design, synthesis, and antiviral evaluations of 1-(substituted benzyl)-2-substituted-5,6-dichlorobenzimidazoles as nonnucleoside analogues of 2,5,6-trichloro-1-(beta-D-ribofuranosyl)benzimidazole” (J Med Chem, 1998).

Molecules are shown by their SMILES. Bounds are passed on as bounds.

By IC50 is commonly meant the concentration needed to halve the response being measured.

For the first assay, the system named is CEM-SS. In words: Cytotoxicity against CEM-SS cells in terms of incorporation of [3H]dThd. It is filed as functional, cell-based. Conditions: Homo sapiens. A digest of the protocol:
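DNA synthesis in CEM-SS cells measured as uptake of [³H]dThd into total acid-precipitable material; results averaged from duplicate experiments.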
`Nc1nc2cc(Cl)c(Cl)cc2n1Cc1ccc([N+](=O)[O-])cc1` registered an IC50 of 32 µM.
Same read-out and setting: to `Clc1ccc(Cn2c(Br)nc3cc(Cl)c(Cl)cc32)cc1` belongs above 100 µM.
Consider `CC(C)(C)c1ccc(Cn2c(Br)nc3cc(Cl)c(Cl)cc32)cc1`, for which the IC50 is above 100 µM.
The same measure, in the same setting: the same measure for `FC(F)(F)c1cccc(Cn2c(Br)nc3cc(Cl)c(Cl)cc32)c1`: above 100 µM; for `Nc1nc2cc(Cl)c(Cl)cc2n1Cc1ccc(F)cc1`: 30 µM.
On to `O=[N+]([O-])c1cccc(Cn2c(Cl)nc3cc(Cl)c(Cl)cc32)c1`, for which the IC50 is above 100 µM.
In turn, `Nc1nc2cc(Cl)c(Cl)cc2n1Cc1cc(C(F)(F)F)cc(C(F)(F)F)c1` came in with an IC50 of 34 µM.
The compound `Nc1nc2cc(Cl)c(Cl)cc2n1Cc1cccc(C(F)(F)F)c1` had an IC50 of 17 µM.
Consider `CC(C)(C)c1ccc(Cn2c(N)nc3cc(Cl)c(Cl)cc32)cc1`, for which 27 µM corresponded to half-maximal inhibition (IC50).
As to `Nc1nc2cc(Cl)c(Cl)cc2n1Cc1ccc(Cl)c(Cl)c1`, the IC50 is 30 µM.
The compound `Cc1ccc(Cn2c(Cl)nc3cc(Cl)c(Cl)cc32)cc1` had an IC50 above 100 µM.
On to `Nc1nc2cc(Cl)c(Cl)cc2n1Cc1ccc(C(F)(F)F)cc1`, for which the IC50 was determined as 20 µM.
Compound `COc1ccc(Cn2c(Br)nc3cc(Cl)c(Cl)cc32)cc1` returned an IC50 of 60 µM.
`Clc1cccc(Cn2c(Cl)nc3cc(Cl)c(Cl)cc32)c1` yielded an IC50 above 100 µM.

The subject of another assay is Human immunodeficiency virus 1. In words: Activity against HIV-1 by syncytial plaque assay performed in duplicate using CEM-SS cells. Format: functional, organism-based. Conditions: Human immunodeficiency virus 1, CEM-SS. A digest of the protocol: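 Syncytial plaque assay: poly-L-lysine-adherent CEM-SS cells infected with HIV-1 strain IIIB with or without compound at selected concentrations; syncytial plaques counted at 30-fold magnification 7 days postinfection; duplicate. IC50 from linear regression of percent inhibition against log concentration.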
The compound `Nc1nc2cc(Cl)c(Cl)cc2n1Cc1ccc([N+](=O)[O-])cc1` showed an IC50 of 21 µM.
On to `Clc1ccc(Cn2c(Br)nc3cc(Cl)c(Cl)cc32)cc1`, for which the IC50 was above 100 µM.
Turning to `CC(C)(C)c1ccc(Cn2c(Br)nc3cc(Cl)c(Cl)cc32)cc1`, the IC50 was found to be 100 µM.
`FC(F)(F)c1cccc(Cn2c(Br)nc3cc(Cl)c(Cl)cc32)c1` registered an IC50 of 12 µM.
`Nc1nc2cc(Cl)c(Cl)cc2n1Cc1ccc(F)cc1` showed an IC50 of 32 µM.
With `O=[N+]([O-])c1cccc(Cn2c(Cl)nc3cc(Cl)c(Cl)cc32)c1`, the IC50 is 20 µM.
`Nc1nc2cc(Cl)c(Cl)cc2n1Cc1cc(C(F)(F)F)cc(C(F)(F)F)c1` yielded an IC50 above 6 µM.
Consider `Nc1nc2cc(Cl)c(Cl)cc2n1Cc1cccc(C(F)(F)F)c1`, for which the IC50 was above 10 µM.
`CC(C)(C)c1ccc(Cn2c(N)nc3cc(Cl)c(Cl)cc32)cc1` yielded a 50% inhibitory concentration (IC50) of 10 µM.
Same read-out and setting: to `Nc1nc2cc(Cl)c(Cl)cc2n1Cc1ccc(Cl)c(Cl)c1` belongs above 6 µM; to `Cc1ccc(Cn2c(Cl)nc3cc(Cl)c(Cl)cc32)cc1`, 33 µM; to `Nc1nc2cc(Cl)c(Cl)cc2n1Cc1ccc(C(F)(F)F)cc1`, 1.8 µM.
Take `COc1ccc(Cn2c(Br)nc3cc(Cl)c(Cl)cc32)cc1`: the IC50 stood at 6 µM.
As for `Clc1cccc(Cn2c(Cl)nc3cc(Cl)c(Cl)cc32)c1`, 100 µM corresponded to half-maximal inhibition (IC50).

In a further assay the test system is Human betaherpesvirus 5. The assay can be described thus: Antiviral activity against human cytomegalovirus (HCMV) by plaque reduction assay. It is filed as functional, organism-based.
Conditions: not given
In outline:
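HFF monolayers infected with about 100 pfu/cm² of HCMV Towne (isolate Po); after adsorption, compound in growth medium added to duplicate wells at four to eight concentrations.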
(In general: In a plaque reduction assay, fewer plaques than in the control indicate reduced infectivity or spread.)
The compound `Nc1nc2cc(Cl)c(Cl)cc2n1Cc1ccc([N+](=O)[O-])cc1` came in with an IC50 above 100 µM.
For the compound `Clc1ccc(Cn2c(Br)nc3cc(Cl)c(Cl)cc32)cc1`, the IC50 was above 100 µM.
On the same count and under the same terms, the same measure for `CC(C)(C)c1ccc(Cn2c(Br)nc3cc(Cl)c(Cl)cc32)cc1`: above 100 µM; for `FC(F)(F)c1cccc(Cn2c(Br)nc3cc(Cl)c(Cl)cc32)c1`: above 100 µM; for `Nc1nc2cc(Cl)c(Cl)cc2n1Cc1ccc(F)cc1`: 12 µM.
Same read-out and setting: the same measure for `O=[N+]([O-])c1cccc(Cn2c(Cl)nc3cc(Cl)c(Cl)cc32)c1`: above 100 µM.
Still for that read-out and setting: the same measure for `Nc1nc2cc(Cl)c(Cl)cc2n1Cc1cc(C(F)(F)F)cc(C(F)(F)F)c1`: 32 µM.
Regarding `Nc1nc2cc(Cl)c(Cl)cc2n1Cc1cccc(C(F)(F)F)c1`, half-maximal inhibition (IC50) was put at 32 µM.
Same read-out and setting: the same measure for `CC(C)(C)c1ccc(Cn2c(N)nc3cc(Cl)c(Cl)cc32)cc1`: 22 µM.
As to `Nc1nc2cc(Cl)c(Cl)cc2n1Cc1ccc(Cl)c(Cl)c1`, the IC50 is 40 µM.
`Cc1ccc(Cn2c(Cl)nc3cc(Cl)c(Cl)cc32)cc1` yielded an IC50 above 100 µM.
Still for that read-out and setting: to `Nc1nc2cc(Cl)c(Cl)cc2n1Cc1ccc(C(F)(F)F)cc1` belongs 32 µM.
`COc1ccc(Cn2c(Br)nc3cc(Cl)c(Cl)cc32)cc1` came in with an IC50 above 100 µM.
In turn, `Clc1cccc(Cn2c(Cl)nc3cc(Cl)c(Cl)cc32)c1` registered an IC50 above 100 µM.

The subject of the next assay is Human alphaherpesvirus 1. In words: Antiviral activity against herpes simplex virus type-1 (HSV-1). Format: functional, organism-based.
Conditions: not given
In outline:
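BSC-1 cells (10 000/well, MEM(E) + 10% calf serum) incubated overnight, then given drug in quadruplicate plus HSV-1 KOS at 100 pfu/well; 3 days at 37 °C. ELISA with HRP-conjugated rabbit anti-HSV-1 antibody, TMB substrate, stopped with H₂SO₄, absorbance at 450 and 570 nm; IC50 by regression of % absorbance reduction vs log concentration.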
`Nc1nc2cc(Cl)c(Cl)cc2n1Cc1ccc([N+](=O)[O-])cc1` gave an IC50 above 100 µM.
`Clc1ccc(Cn2c(Br)nc3cc(Cl)c(Cl)cc32)cc1` displayed an IC50 above 100 µM.
As to `Nc1nc2cc(Cl)c(Cl)cc2n1Cc1ccc(F)cc1`, the IC50 was 70 µM.
Same read-out and setting: the same measure for `O=[N+]([O-])c1cccc(Cn2c(Cl)nc3cc(Cl)c(Cl)cc32)c1`: above 100 µM.
Same read-out and setting: the same measure for `Nc1nc2cc(Cl)c(Cl)cc2n1Cc1cc(C(F)(F)F)cc(C(F)(F)F)c1`: 60 µM.
With `Nc1nc2cc(Cl)c(Cl)cc2n1Cc1cccc(C(F)(F)F)c1`, it took 60 µM to reach half-maximal inhibition (IC50).
On the same count and under the same terms, to `CC(C)(C)c1ccc(Cn2c(N)nc3cc(Cl)c(Cl)cc32)cc1` belongs 60 µM.
The compound `Nc1nc2cc(Cl)c(Cl)cc2n1Cc1ccc(Cl)c(Cl)c1` showed an IC50 of 50 µM.
Same read-out and setting: to `Cc1ccc(Cn2c(Cl)nc3cc(Cl)c(Cl)cc32)cc1` belongs above 100 µM; to `COc1ccc(Cn2c(Br)nc3cc(Cl)c(Cl)cc32)cc1`, above 100 µM; to `Clc1cccc(Cn2c(Cl)nc3cc(Cl)c(Cl)cc32)c1`, above 100 µM.

The next assay relates to HFF. In words: Visual cytotoxicity scored on HFF cells at a time of HCMV plaque enumeration. Conditions: Homo sapiens. Format: functional, cell-based. In outline: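 Cytotoxicity in stationary HFF cells scored by microscopic inspection of cells not affected by virus, at time of HCMV plaque enumeration, in the plaque-assay plates.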
`Nc1nc2cc(Cl)c(Cl)cc2n1Cc1ccc([N+](=O)[O-])cc1` came in with a half-maximal inhibitory concentration (IC50) above 100 µM.
On the same count and under the same terms, to `Clc1ccc(Cn2c(Br)nc3cc(Cl)c(Cl)cc32)cc1` belongs above 100 µM; to `CC(C)(C)c1ccc(Cn2c(Br)nc3cc(Cl)c(Cl)cc32)cc1`, above 100 µM; to `FC(F)(F)c1cccc(Cn2c(Br)nc3cc(Cl)c(Cl)cc32)c1`, above 100 µM.
As to `Nc1nc2cc(Cl)c(Cl)cc2n1Cc1ccc(F)cc1`, half-maximal inhibition (IC50) was put at 37 µM.
Consider `O=[N+]([O-])c1cccc(Cn2c(Cl)nc3cc(Cl)c(Cl)cc32)c1`, for which the IC50 was above 100 µM.
Take `Nc1nc2cc(Cl)c(Cl)cc2n1Cc1cc(C(F)(F)F)cc(C(F)(F)F)c1`: the half-maximal inhibitory concentration (IC50) turned out to be 32 µM.
Still for that read-out and setting: the same measure for `Nc1nc2cc(Cl)c(Cl)cc2n1Cc1cccc(C(F)(F)F)c1`: 32 µM.
Regarding `CC(C)(C)c1ccc(Cn2c(N)nc3cc(Cl)c(Cl)cc32)cc1`, half-maximal inhibition (IC50) required 32 µM.
As for `Nc1nc2cc(Cl)c(Cl)cc2n1Cc1ccc(Cl)c(Cl)c1`, the IC50 was determined as 32 µM.
`Cc1ccc(Cn2c(Cl)nc3cc(Cl)c(Cl)cc32)cc1`: half-maximal inhibition (IC50) required 32 µM.
The compound `Nc1nc2cc(Cl)c(Cl)cc2n1Cc1ccc(C(F)(F)F)cc1` registered an IC50 of 32 µM.
On to `COc1ccc(Cn2c(Br)nc3cc(Cl)c(Cl)cc32)cc1`, for which the IC50 is above 100 µM.
Take `Clc1cccc(Cn2c(Cl)nc3cc(Cl)c(Cl)cc32)c1`: the IC50 was above 100 µM.

For another assay, the system named is KB. The assay can be described thus: Inhibition of KB cell growth determined by quadruplicate assays. Conditions: Homo sapiens. Format: functional, cell-based. A digest of the protocol:
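KB cells seeded at 3000-5000/well, overnight at 37 °C, then compound in quadruplicate at six to eight concentrations for 48 h (about two doublings) in CO₂. Cells fixed in 95% ethanol, stained with 0.1% crystal violet, dye eluted with acidified ethanol and read at 570 nm; IC50 by regression vs log concentration.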
With `Nc1nc2cc(Cl)c(Cl)cc2n1Cc1ccc([N+](=O)[O-])cc1`, inhibition was half-maximal at 35 µM (IC50).
The compound `Clc1ccc(Cn2c(Br)nc3cc(Cl)c(Cl)cc32)cc1` returned an IC50 above 100 µM.
On to `Nc1nc2cc(Cl)c(Cl)cc2n1Cc1ccc(F)cc1`, for which 70 µM corresponded to half-maximal inhibition (IC50).
`O=[N+]([O-])c1cccc(Cn2c(Cl)nc3cc(Cl)c(Cl)cc32)c1` came in with an IC50 of 239 µM.
`Nc1nc2cc(Cl)c(Cl)cc2n1Cc1cccc(C(F)(F)F)c1` had an IC50 of 45 µM.
The compound `CC(C)(C)c1ccc(Cn2c(N)nc3cc(Cl)c(Cl)cc32)cc1` returned an IC50 of 50 µM.
`Nc1nc2cc(Cl)c(Cl)cc2n1Cc1ccc(Cl)c(Cl)c1` came in with an IC50 of 35 µM.
The same measure, in the same setting: to `Cc1ccc(Cn2c(Cl)nc3cc(Cl)c(Cl)cc32)cc1` belongs above 100 µM; to `COc1ccc(Cn2c(Br)nc3cc(Cl)c(Cl)cc32)cc1`, 55 µM.
